Source: ChEMBL document CHEMBL4038284, “Synthesis of novel quinoline-based 4,5-dihydro-1H-pyrazoles as potential anticancer, antifungal, antibacterial and antiprotozoal agents” (Eur J Med Chem, 2017)
Values after ≈ are worked out from the molar mass of the structure shown.

Experiments:
Klebsiella pneumoniae [1] = assay: Antibacterial activity against ESBL positive Klebsiella pneumoniae ATCC 700603 after 24 hrs by resazurin dye based microdilution assay; type: functional; details: Klebsiella pneumoniae, 700603, 24 h
Procedure, shortened: (§1)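 MIC taken as the lowest concentration giving visible inhibition and/or by resazurin (1 mg/mL). Gentamicin was the control. Run in duplicate, repeated at least three times.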

Klebsiella pneumoniae [2] = assay: Antibacterial activity against carbapenemase positive Klebsiella pneumoniae BAA 1705 after 24 hrs by resazurin dye based microdilution assay; type: functional; details: BAA 1705, 24 h; procedure, shortened: as §1
Leishmania panamensis = assay: Antileshmanial activity against EpiR/GFP fused Leishmania panamensis MHOM/CO/87/UA140 intracellular amastigotes infected in human […] cells after 72 hrs by flow cytometric method; type: functional, cell-based; details: MHOM/CO/87/UA140, 72 h
Procedure, shortened: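 PMA-treated U-937 cells (3 × 10^5 cells/mL) infected with stationary-phase GFP L. panamensis promastigotes (15:1), 3 h at 34 °C, then washed. After 24 h, compounds added at 50, 12.5, 3.125 and 0.78 µg/mL for 72 h at 37 °C. EC50 by Probit; triplicate, two experiments.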

Candida albicans [3] = assay: Antifungal activity against Candida albicans ATCC 10231 incubated for 48 hrs under dark condition by broth microdilution method; type: functional; details: ATCC 10231, 48 h
Procedure, shortened: (§2)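 CLSI M27-A3 broth microdilution in RPMI-1640, DMSO ≤1%, compounds at 250-0.98 µg/mL final. Inoculum 1-5 × 10^3 CFU/mL. Incubated 48 h at 30 °C in a moist dark chamber, read at OD405. MIC80 and MIC50 taken from % inhibition dose-response curves (mean ± SEM, triplicate). Amphotericin B was the positive control.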

Cryptococcus neoformans [4] = assay: Antifungal activity against Cryptococcus neoformans ATCC 32264 incubated for 48 hrs under dark condition by broth microdilution method; type: functional; details: ATCC 32264, 48 h; procedure, shortened: as §2
Candida albicans [5] = assay: Growth inhibition of Candida albicans ATCC 10231 at 250 ug/ml incubated for 48 hrs under dark condition by broth microdilution method relative to control; type: functional; details: ATCC 10231, 48 h, read-out: GI
Procedure, shortened: (§3)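 CLSI M27-A3 broth microdilution in RPMI-1640, DMSO ≤1%. Inoculum 1-5 × 10^3 CFU/mL. Incubated 48 h at 30 °C, dark. % inhibition = 100 − (OD405 test − sterility control)/(OD405 growth control − sterility control), with growth and sterility control wells. Triplicate.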

Candida albicans [6] = assay: Growth inhibition of Candida albicans ATCC 10231 at 125 ug/ml incubated for 48 hrs under dark condition by broth microdilution method relative to control; type: functional; details: ATCC 10231, 48 h, read-out: GI; procedure, shortened: as §3
Candida albicans [7] = assay: Growth inhibition of Candida albicans ATCC 10231 at 62.5 ug/ml incubated for 48 hrs under dark condition by broth microdilution method relative to control; type: functional; details: ATCC 10231, 48 h, read-out: GI; procedure, shortened: as §3
Candida albicans [8] = assay: Growth inhibition of Candida albicans ATCC 10231 at 31.25 ug/ml incubated for 48 hrs under dark condition by broth microdilution method relative to control; type: functional; details: ATCC 10231, 48 h, read-out: GI; procedure, shortened: as §3
Candida albicans [9] = assay: Growth inhibition of Candida albicans ATCC 10231 at 15.62 ug/ml incubated for 48 hrs under dark condition by broth microdilution method relative to control; type: functional; details: ATCC 10231, 48 h, read-out: GI; procedure, shortened: as §3
Candida albicans [10] = assay: Growth inhibition of Candida albicans ATCC 10231 at 7.8 ug/ml incubated for 48 hrs under dark condition by broth microdilution method relative to control; type: functional; details: ATCC 10231, 48 h, read-out: GI; procedure, shortened: as §3
Candida albicans [11] = assay: Growth inhibition of Candida albicans ATCC 10231 at 3.4 ug/ml incubated for 48 hrs under dark condition by broth microdilution method relative to control; type: functional; details: ATCC 10231, 48 h, read-out: GI
Cryptococcus neoformans [12] = assay: Growth inhibition of Cryptococcus neoformans ATCC 32264 at 250 ug/ml incubated for 48 hrs under dark condition by broth microdilution method relative to control; type: functional; details: ATCC 32264, 48 h, read-out: GI; procedure, shortened: as §3
Cryptococcus neoformans [13] = assay: Growth inhibition of Cryptococcus neoformans ATCC 32264 at 125 ug/ml incubated for 48 hrs under dark condition by broth microdilution method relative to control; type: functional; details: ATCC 32264, 48 h, read-out: GI; procedure, shortened: as §3
Cryptococcus neoformans [14] = assay: Growth inhibition of Cryptococcus neoformans ATCC 32264 at 62.5 ug/ml incubated for 48 hrs under dark condition by broth microdilution method relative to control; type: functional; details: ATCC 32264, 48 h, read-out: GI; procedure, shortened: as §3
Cryptococcus neoformans [15] = assay: Growth inhibition of Cryptococcus neoformans ATCC 32264 at 31.25 ug/ml incubated for 48 hrs under dark condition by broth microdilution method relative to control; type: functional; details: ATCC 32264, 48 h, read-out: GI; procedure, shortened: as §3
Cryptococcus neoformans [16] = assay: Growth inhibition of Cryptococcus neoformans ATCC 32264 at 15.62 ug/ml incubated for 48 hrs under dark condition by broth microdilution method relative to control; type: functional; details: ATCC 32264, 48 h, read-out: GI; procedure, shortened: as §3
Cryptococcus neoformans [17] = assay: Growth inhibition of Cryptococcus neoformans ATCC 32264 at 7.8 ug/ml incubated for 48 hrs under dark condition by broth microdilution method relative to control; type: functional; details: ATCC 32264, 48 h, read-out: GI; procedure, shortened: as §3
Cryptococcus neoformans [18] = assay: Growth inhibition of Cryptococcus neoformans ATCC 32264 at 3.4 ug/ml incubated for 48 hrs under dark condition by broth microdilution method relative to control; type: functional; details: ATCC 32264, 48 h, read-out: GI
Staphylococcus aureus [19] = assay: Antibacterial activity against methicillin-sensitive Staphylococcus aureus ATCC 25923 after 24 hrs by resazurin dye based microdilution assay; type: functional; details: ATCC 25923, 24 h; procedure, shortened: as §1
Staphylococcus aureus [20] = assay: Antibacterial activity against methicillin-resistant Staphylococcus aureus ATCC 43300 after 24 hrs by resazurin dye based microdilution assay; type: functional; details: ATCC 43300, 24 h
Procedure, shortened: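 Broth microdilution in Mueller Hinton broth, inoculum 5 × 10^5 – 8 × 10^5. Compound stocks diluted in MHB with 5% DMSO and 0.1% Tween 80. Incubation 24 h at 35-37 °C. MIC is the lowest concentration with visible growth inhibition and/or by resazurin (1 mg/mL) read-out. Gentamicin as control. Run in duplicate, replicated at least three times.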

Staphylococcus aureus [21] = assay: Antibacterial activity against vancomycin-intermediate Staphylococcus aureus after 24 hrs by resazurin dye based microdilution assay; type: functional; procedure, shortened: as §1
Escherichia coli = assay: Antibacterial activity against Escherichia coli ATCC 25922 after 24 hrs by resazurin dye based microdilution assay; type: functional; details: ATCC 25922, 24 h; procedure, shortened: as §1
Pseudomonas aeruginosa = assay: Antibacterial activity against Pseudomonas aeruginosa ATCC 27853 after 24 hrs by resazurin dye based microdilution assay; type: functional; details: ATCC 27853, 24 h; procedure, shortened: as §1
Neisseria gonorrhoeae = assay: Antibacterial activity against beta lactamase positive Neisseria gonorrhoeae ATCC 31426 by oxidase test; type: functional
Procedure, shortened: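 Agar dilution MIC on GC agar with 1% isovitalex containing increasing compound concentrations. Plates inoculated with about 1×10^4 CFU (5 µL). MIC is the lowest concentration that inhibited growth, with growth confirmed by oxidase test. Run in duplicate, repeated at least three times.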

Plasmodium falciparum = assay: Antiplasmodial activity against chloroquine-sensitive Plasmodium falciparum 3D7 assessed as reduction in parasitic LDH activity after 48 hrs by Malstat reagent based […] method; type: functional; details: 3D7, 48 h
Procedure, shortened: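 Unsynchronized P. falciparum 3D7 at 0.5% parasitemia and 1% hematocrit in RPMI with 3% Albumax II. Exposed to 100, 25, 6.25 and 1.56 µg/mL for 48 h at 37 °C under 90% N2/5% CO2/5% O2. After three freeze-thaw cycles, LDH measured with Malstat and NBT/PES, 1 h in the dark, read at 650 nm. IC50 by Probit; triplicate, ≥2 experiments.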

U-937 = assay: Cytotoxicity against human U937 cells after 72 hrs by MTT assay; type: cell-based; details: u-937, 72 h
Procedure, shortened: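 Exponentially growing U-937 at 1 × 10^5 cells/mL in RPMI-1640 with 10% FBS were exposed to 200, 50, 12.5 and 3.125 µg/mL for 72 h at 37 °C, 5% CO2. MTT for 3 h, stopped with isopropanol/SDS, formazan read at 570 nm, blank-corrected. LC50 by Probit from % viability against untreated cells. Triplicate, at least two independent experiments.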

Trypanosoma cruzi = assay: Antitrypanosomal activity against Trypanosoma cruzi Tulahuen intracellular amastigote harboring LacZ infected in human U937 cells after 72 hrs by CPRG/Nonidet reagent based spectrophotometric method; type: functional, cell-based; details: U-937, 72 h
Procedure, shortened: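 U-937 cells at 2.5 × 10^5 cells/mL in RPMI-1640 with 10% serum and 0.1 µg/mL PMA were infected with β-galactosidase-transfected Tulahuen epimastigotes at 5 parasites per cell. Infected cells were exposed to 50, 12.5, 3.125 and 0.78 µg/mL for 72 h. CPRG (100 uM) and 0.1% Nonidet P-40 were added for 3 h, read at 570 nm. EC50 by Probit. Triplicate, at least two experiments; benznidazole as reference.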

Compound	MIC (Klebsiella pneumoniae [1]) [µg/mL]	MIC (Klebsiella pneumoniae [2]) [µg/mL]	EC50 (Leishmania panamensis) [µg/mL]	MIC50 (Candida albicans [3]) [µg/mL]	MIC80 (Candida albicans [3]) [µg/mL]	MIC50 (Cryptococcus neoformans [4]) [µg/mL]	MIC80 (Cryptococcus neoformans [4]) [µg/mL]	inhibition of growth at 250 µg/mL (Candida albicans [5]) [%]	inhibition of growth at 125 µg/mL (Candida albicans [6]) [%]	inhibition of growth at 62.5 µg/mL (Candida albicans [7]) [%]	inhibition of growth at 31.25 µg/mL (Candida albicans [8]) [%]	inhibition of growth at 15.62 µg/mL (Candida albicans [9]) [%]	inhibition of growth at 7.8 µg/mL (Candida albicans [10]) [%]	inhibition of growth at 3.4 µg/mL (Candida albicans [11]) [%]	inhibition of growth at 250 µg/mL (Cryptococcus neoformans [12]) [%]	inhibition of growth at 125 µg/mL (Cryptococcus neoformans [13]) [%]	inhibition of growth at 62.5 µg/mL (Cryptococcus neoformans [14]) [%]	inhibition of growth at 31.25 µg/mL (Cryptococcus neoformans [15]) [%]	inhibition of growth at 15.62 µg/mL (Cryptococcus neoformans [16]) [%]	inhibition of growth at 7.8 µg/mL (Cryptococcus neoformans [17]) [%]	also measured
COc1cc(C2=NN(c3ccccc3)C(c3cccc(Nc4ccnc5cc(Cl)ccc45)c3)C2)cc(OC)c1OC (stereo not given)	> 1000	> 1000	13.4 (≈ 23.7 µM)	250 (≈ 442 µM)	≥ 250	250 (≈ 442 µM)	≥ 250	60.5	42.3	23.4	13.4	11.6	6.63	4.16	58.6	18.3	16.2	1.65	0.13	0	inhibition of growth at 3.4 µg/mL (Cryptococcus neoformans [18]): 0%; MIC (Staphylococcus aureus [19]): > 1000 µg/mL; MIC (Staphylococcus aureus [20]): > 1000 µg/mL; MIC (Staphylococcus aureus [21]): > 1000 µg/mL; MIC (Escherichia coli): > 1000 µg/mL; MIC (Pseudomonas aeruginosa): > 1000 µg/mL; MIC (Neisseria gonorrhoeae): > 1000 µg/mL; EC50 (Plasmodium falciparum): 15.5 µg/mL (≈ 27.4 µM); LC50 (U-937): > 200 µg/mL; EC50 (Trypanosoma cruzi): 21.6 µg/mL (≈ 38.2 µM)
Cc1ccc(C2=NN(c3ccc(Cl)cc3)C(c3cccc(Nc4ccnc5cc(Cl)ccc45)c3)C2)cc1 (stereo not given)	> 1000	> 1000	49.4 (≈ 94.4 µM)	≥ 250	≥ 250	≥ 250	≥ 250	36.5	16.2	13.1	8.37	7.27	5.67	0	22.8	15.9	12.9	10.9	6.99	6.57	inhibition of growth at 3.4 µg/mL (Cryptococcus neoformans [18]): 0%; MIC (Staphylococcus aureus [19]): > 1000 µg/mL; MIC (Staphylococcus aureus [20]): > 1000 µg/mL; MIC (Staphylococcus aureus [21]): > 1000 µg/mL; MIC (Escherichia coli): > 1000 µg/mL; MIC (Pseudomonas aeruginosa): > 1000 µg/mL; MIC (Neisseria gonorrhoeae): > 1000 µg/mL; EC50 (Plasmodium falciparum): 13.7 µg/mL (≈ 26.2 µM); LC50 (U-937): > 200 µg/mL; EC50 (Trypanosoma cruzi): 21.9 µg/mL (≈ 41.9 µM)
